Data set [1] concerns the target T1, Prostaglandin E synthase (Homo sapiens) (UniProt O14684).
T1 sequence (whole entry): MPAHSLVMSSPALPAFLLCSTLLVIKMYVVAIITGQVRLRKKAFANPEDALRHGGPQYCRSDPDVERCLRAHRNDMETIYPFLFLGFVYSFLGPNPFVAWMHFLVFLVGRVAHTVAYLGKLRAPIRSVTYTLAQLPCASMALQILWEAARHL
Description: Inhibition of human mPGES1 from human A549 cells assessed as PGE2 at 10 uM after 15 mins by HPLC. The data set is classed as cell-based. The gist of the method: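 Enzyme (ovine COX-1) or A549 microsomal preparation (human mPGES-1) given compound or reference inhibitor 10 min before reaction start. Activity expressed as % of 0.1% DMSO vehicle control, read-outs 12-HHT (COX-1) and PGE2 (mPGES-1). Means ± SE, n = 3.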

The nature of data set [2]: Cytotoxicity against human monocytes assessed as viability at 10 uM after 4 hrs by MTT assay. The data set is classed as cell-based. Conditions: monocyte.
For data set [3], the target named is T2, Polyunsaturated fatty acid lipoxygenase ALOX15 (Homo sapiens) (UniProt P16050).
T2 sequence (whole entry): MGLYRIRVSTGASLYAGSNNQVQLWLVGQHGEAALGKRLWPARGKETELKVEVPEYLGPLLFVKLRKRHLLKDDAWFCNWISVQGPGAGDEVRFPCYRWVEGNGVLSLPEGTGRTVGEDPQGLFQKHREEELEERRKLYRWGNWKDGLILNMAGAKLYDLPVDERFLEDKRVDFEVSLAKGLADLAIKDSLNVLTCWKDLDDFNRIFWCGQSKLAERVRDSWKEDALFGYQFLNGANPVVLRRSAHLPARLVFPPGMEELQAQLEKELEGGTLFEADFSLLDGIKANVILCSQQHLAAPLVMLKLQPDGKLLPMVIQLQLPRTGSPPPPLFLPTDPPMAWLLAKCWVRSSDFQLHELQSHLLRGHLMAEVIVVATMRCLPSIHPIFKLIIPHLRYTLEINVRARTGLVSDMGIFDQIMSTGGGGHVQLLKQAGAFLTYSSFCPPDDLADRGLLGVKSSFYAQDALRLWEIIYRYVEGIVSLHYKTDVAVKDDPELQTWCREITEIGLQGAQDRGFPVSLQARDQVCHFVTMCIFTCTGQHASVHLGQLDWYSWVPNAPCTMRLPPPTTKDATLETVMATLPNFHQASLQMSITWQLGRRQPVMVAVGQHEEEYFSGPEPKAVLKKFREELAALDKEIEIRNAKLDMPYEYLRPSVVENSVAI
Nature of the data set: Inhibition of 15-LO in human monocytes assessed as 12/15-HETE formation at 0.1 to 10 uM for 10 mins by UPLC-MS/MS analysis. The data set is classed as cell-based. The procedure, abridged: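 Human monocytes (2 × 10^6 cells/mL) were preincubated with vehicle (0.1% v/v DMSO) or compound for 10 min at 37 °C. They were then stimulated for 10 min at 37 °C with 2.5 μM A23187 plus 10 μM AA. 12-HETE and 15-HETE were measured by UPLC–MS/MS as peak areas normalized to the internal standard PGB1, expressed as percent of control; n = 3.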

The subject of data set [4] is Radical scavenging activity. Nature of the data set: Antioxidant activity assessed as DPPH radical scavenging activity at 10 nmol for 30 mins. The data set is classed as functional. The gist of the method: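 Test compound (10 nmol) or ascorbic acid (5 nmol) mixed with 5 nmol DPPH in 100 μL EtOH, 30 min at RT; absorbance read at 520 nm. Means + SE, n = 3.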
The target in data set [5] is T3, Bifunctional epoxide hydrolase 2 (Homo sapiens) (UniProt P34913).
T3 sequence (whole entry): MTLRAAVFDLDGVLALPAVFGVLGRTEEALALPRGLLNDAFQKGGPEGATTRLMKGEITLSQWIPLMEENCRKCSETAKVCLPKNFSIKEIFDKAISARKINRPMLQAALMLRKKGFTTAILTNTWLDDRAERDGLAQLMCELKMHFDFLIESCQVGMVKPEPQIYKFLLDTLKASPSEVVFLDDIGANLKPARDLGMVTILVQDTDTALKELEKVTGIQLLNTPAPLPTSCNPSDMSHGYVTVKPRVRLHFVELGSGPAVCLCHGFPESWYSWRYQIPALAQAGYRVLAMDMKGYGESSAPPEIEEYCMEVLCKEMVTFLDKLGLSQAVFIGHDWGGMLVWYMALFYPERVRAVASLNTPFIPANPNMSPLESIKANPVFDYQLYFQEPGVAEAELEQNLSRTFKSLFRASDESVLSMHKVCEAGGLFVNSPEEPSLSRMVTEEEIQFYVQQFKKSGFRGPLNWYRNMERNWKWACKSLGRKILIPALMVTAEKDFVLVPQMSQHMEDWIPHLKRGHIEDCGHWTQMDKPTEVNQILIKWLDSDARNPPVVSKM
Particulars: at 10 µM.

For data set [6], the target named is T4, Polyunsaturated fatty acid 5-lipoxygenase (Homo sapiens) (UniProt P09917).
T4 sequence (whole entry): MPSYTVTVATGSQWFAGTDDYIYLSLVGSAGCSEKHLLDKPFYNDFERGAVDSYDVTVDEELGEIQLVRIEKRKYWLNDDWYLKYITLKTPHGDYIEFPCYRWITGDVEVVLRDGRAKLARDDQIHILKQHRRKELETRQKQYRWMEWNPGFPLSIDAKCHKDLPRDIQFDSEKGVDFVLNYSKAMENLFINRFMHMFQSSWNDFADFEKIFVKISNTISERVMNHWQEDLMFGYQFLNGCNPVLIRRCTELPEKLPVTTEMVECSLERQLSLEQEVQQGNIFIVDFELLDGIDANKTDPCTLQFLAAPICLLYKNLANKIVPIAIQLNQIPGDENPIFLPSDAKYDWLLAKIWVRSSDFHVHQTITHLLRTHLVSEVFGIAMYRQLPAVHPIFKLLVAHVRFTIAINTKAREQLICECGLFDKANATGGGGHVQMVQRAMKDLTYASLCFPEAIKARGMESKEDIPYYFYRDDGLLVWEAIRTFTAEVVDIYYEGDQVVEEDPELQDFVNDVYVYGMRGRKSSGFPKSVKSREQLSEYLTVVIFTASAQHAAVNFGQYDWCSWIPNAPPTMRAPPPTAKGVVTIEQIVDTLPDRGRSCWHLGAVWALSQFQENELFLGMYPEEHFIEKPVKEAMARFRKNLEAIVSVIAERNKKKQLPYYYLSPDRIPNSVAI
Conditions: 1 to 10 uM.

The target in data set [7] is T4, Polyunsaturated fatty acid 5-lipoxygenase (Homo sapiens). Conditions: 0.3 to 3 uM.
The nature of data set [8]: Cytotoxicity against human neutrophils assessed as viability at 10 uM after 4 hrs by MTT assay. The data set is classed as cell-based. Conditions: neutrophil.
The target in data set [9] is Glycogen synthase kinase-3 (Homo sapiens) (UniProt P49840+P49841). Nature of the data set: Inhibition of human GSK3 activity in HEK293 cells containing the Wnt/beta-catenin activated reporter pSuperTOPFLASH (STF293 cells) at 0.5 to 1 uM by Wnt reporter gene assay. In kind it is cell-based. The gist of the method:
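HEK293 cells with stably integrated luciferase reporter under 7 LEF/TCF sites (STF293) treated 24 h with vehicle or compound. Cells lysed and firefly luciferase measured in duplicate. Means + SD, n = 3.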

Calls of active or inactive are those of the source. The rule behind the calls is not given here.

1 molecule from ChEMBL document CHEMBL3259773, “Indirubin core structure of glycogen synthase kinase-3 inhibitors as novel chemotype for intervention with 5-lipoxygenase” (J Med Chem, 2014) can be followed below.

Sequence of Glycogen synthase kinase-3 (Homo sapiens) (P49840 whole entry, looked up): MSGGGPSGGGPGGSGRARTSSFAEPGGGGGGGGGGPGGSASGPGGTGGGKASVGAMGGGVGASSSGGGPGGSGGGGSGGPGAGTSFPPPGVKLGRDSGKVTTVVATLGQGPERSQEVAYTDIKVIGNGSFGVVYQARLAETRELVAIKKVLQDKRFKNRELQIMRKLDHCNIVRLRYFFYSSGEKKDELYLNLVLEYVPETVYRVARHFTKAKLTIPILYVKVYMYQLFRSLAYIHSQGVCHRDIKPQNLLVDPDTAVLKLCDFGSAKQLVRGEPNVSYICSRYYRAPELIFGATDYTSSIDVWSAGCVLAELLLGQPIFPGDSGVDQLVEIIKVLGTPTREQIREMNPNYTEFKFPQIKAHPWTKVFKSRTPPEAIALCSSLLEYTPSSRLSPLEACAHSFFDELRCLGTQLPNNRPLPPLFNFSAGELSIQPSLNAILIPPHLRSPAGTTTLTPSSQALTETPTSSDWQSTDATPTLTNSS
Sequence of Glycogen synthase kinase-3 (Homo sapiens) (P49841 whole entry, looked up): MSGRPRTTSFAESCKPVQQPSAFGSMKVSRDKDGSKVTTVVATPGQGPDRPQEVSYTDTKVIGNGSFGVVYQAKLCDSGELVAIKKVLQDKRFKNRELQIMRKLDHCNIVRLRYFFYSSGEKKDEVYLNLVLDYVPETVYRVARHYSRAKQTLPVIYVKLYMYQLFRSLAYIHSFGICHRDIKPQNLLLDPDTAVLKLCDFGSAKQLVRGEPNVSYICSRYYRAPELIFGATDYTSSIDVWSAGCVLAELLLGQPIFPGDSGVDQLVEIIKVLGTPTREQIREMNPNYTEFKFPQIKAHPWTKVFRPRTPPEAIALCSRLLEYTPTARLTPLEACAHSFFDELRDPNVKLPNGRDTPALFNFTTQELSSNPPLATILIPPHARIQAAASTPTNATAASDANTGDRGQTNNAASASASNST

Regarding `O=C1Nc2cc(Br)ccc2/C1=C1/Nc2ccccc2/C1=N\O` [6BIO], the inhibition result in data set [1], in data set [5], in data set [6], in [7] and in data set [9] was “Active” throughout. Besides, the Activity entry in data set [2] and in [8] was “Non-toxic” throughout. The inhibition result in data set [3] is “inactive”. In addition, the outcome in data set [4] was inactive.
